Bioassay records (PubChem)
TROY NFkB inh: inhibitors of TROY-driven NF-kB signaling, primary screen, Q293 LMP1-TROYcd cells, NF-kB luciferase, uHTS | Q293 LMP1-TROYcd NF-kB luciferase reporter, 4 h | inhibition, % at 10 µM | 0.98% of 360,000 active;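 active = compounds whose plate-normalised and pattern-corrected inhibition of the luciferase reporter signal at the single screening dose is 50% or more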
FN deposit inh: inhibitors of fibronectin matrix deposition, primary screen, AH1F cells, Alexa488-fibronectin fluorescence, plate reader; AH1F fibroblasts, overnight; inhibition, % at 12.6 µM; 0.086% of 350,000 active;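 active = mean inhibition across replicates of 30% or more, regardless of how many single replicates reach that level; inconclusive = mean under 30% yet at least half of replicates reach 30%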;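 also: positive control wells lacked labelled fibronectin entirely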
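material = AH1F fibroblast monolayer depositing Alexa488-labelled fibronectin into matrix | amount = 10000 AH1F cells/well | buffer or medium = DMEM plus 2% serum, read in PBS | incubation = 1 h cell adhesion before compound, then overnight fibronectin incubation | detection = fluorescence at 485 nm excitation, 525 nm emission | evaluation = percent inhibition as loss of matrix-bound fibronectin fluorescence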
EWS-Fli block: EWS/Fli-driven NR0B1 reporter inhibitors, primary screen, A673 cells, NR0B1 luciferase, luminescence, MLPCN library; viability-normalised; inhibition, % at 12.6 µM; 0.67% of 350,000 active; AID 651661, 2012;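 active = mean inhibition of at least 50% after viability correction, with every replicate also passing that limit; inconclusive = mean reaches 50% but only one of two replicates passes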;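 also: firefly luciferase signal divided by Alamar Blue viability fluorescence both relative to DMSO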
LGR2 inh: inhibitors of bursicon-induced LGR2 CRE-luciferase signal, primary screen, cell-based, HEK293, CRE-luciferase reporter, bursicon stimulation; bursicon-stimulated, 4 h; inhibition, % at 9.99 µM; 0.35% of 380,000 active;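 active = drop in luminescence signal, shown as inhibition above about 50% in the replicate tests, limit read from the data, passing the limit was not always enough; inconclusive = probably only some replicates passing the limit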;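 also: agonist challenge used bursicon conditioned medium at about half maximal strength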
XiGFP reactiv: activators of inactive X chromosome reactivation, primary screen, imaging, XiGFP fibroblasts, GFP high-content imaging, set 2; XiGFP mouse fibroblasts, % GFP-positive cells imaging, 3 d; cells co-treated with 5-aza-dC sensitizer; scaled so ellipticine positive control = 100%; activation, % at 7.58 µM; 0.055% of 360,000 active; AID 743238, 2013;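 active = mean normalized replicate activation at least 10% and every replicate at or above 10%; inconclusive = only one of the two criteria met; inactive = mean below 10% and not all replicates reach 10%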;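 also: 0% = median of on-plate neutral control wells and 100% = ellipticine 6 µM median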
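Schedule: 3 d treatment, 15 min room-temperature fixation; system: 68-5-11 XiGFP fibroblast line; buffer or medium: DMEM plus 5-aza-dC sensitizer; control set: ellipticine 6 µM positive control; compound: one concentration, pinned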
TWEAK Fn14 block: inhibitors of TWEAK-Fn14 signaling, primary screen, luciferase reporter cells, uHTS; TWEAK-stimulated Fn14 reporter cells, luciferase luminescence, 8 h; inhibition, % at 10 µM; 2% of 360,000 active; AID 1159606, 2016; in the data active = inhibition above about 50%
An asterisk follows results filed as active; ? = inconclusive; / = no result given. This is a sample that favours compounds with a hit; in the whole collection about 2.3% have one here.

SMILES	TROY NFkB inh	FN deposit inh	EWS-Fli block	LGR2 inh	XiGFP reactiv	TWEAK Fn14 block
CSc1nnc(N(CCC#N)CCC#N)s1	-6.1	/	/	/	/	-5.6
O=[N+]([O-])/C=C\c1ccc(N2CCOCC2)cc1	53.4*	-8.4	44.6	?	0.2	52.5*
COc1ccc(S(=O)(=O)Nc2cccc(S(=O)(=O)N3CCCCCC3)c2)cc1	19.5	0.4	/	31.7	0.0	5.4
CN1C(=O)c2cc(NC(=O)c3cncs3)ccc2OC[C@H]2O[C@@H](CC(=O)Nc3ccccc3F)CC[C@@H]21	/	/	1.9	/	/	/
CCc1c(C2(O)CCCCC2)[nH]c2ccc(C(F)(F)F)cc12	56.5*	-7.8	-16.7	3.7	0.1	15.7
CO[C@H]1CN(C)C(=O)c2cc(NC(=O)C3CC3)ccc2OC[C@@H](C)N(C(=O)C2CCOCC2)C[C@H]1C	/	5.6	-7.9	-2.1	0.2	/
O=S(=O)(Nc1nc2ccccc2nc1Nc1cccc(S(=O)(=O)N2CCCCC2)c1)c1ccccc1	68.2*	-6.7	21.7	45.8	-0.1	76.8*
COCC#Cc1ccc2c(c1)O[C@H](CN(C)C(=O)C1CC1)[C@H](C)CN([C@H](C)CO)S2(=O)=O	/	-9.0	-3.5	0.8	-0.6	/
Cc1ccccc1NC(=O)c1ccc(NS(=O)(=O)c2cc(C(C)(C)C)cc(C)c2C)cc1	36.5	-0.8	7.9	20.3	0.0	51.8*
Cc1cc(Br)cn2c(Cc3cccc(F)c3)c(-c3ccc(C#N)cc3)nc12	6.4	30.5*	2.5	16.1	-0.1	9.6
CC(C)(C)c1ccc(C(=O)O/N=C(\N)c2ccccn2)cc1	89.2*	-3.0	74.9*	101.8*	0.6	103.1*
COc1ccc(C2c3sc(=O)[nH]c3SC3C4CCC(C4)C23)cc1 (stereo unspecified)	/	/	/	/	/	64.5*
COc1ccccc1C=CC(=O)C=Cc1ccccc1OC	-35.8	3.5	39.0	-18.6	0.9	80.2*
O=C(c1ccncc1)N1CCN(c2cc(-c3ccccc3)nc3cc(-c4cccc(Cl)c4)nn23)CC1	22.6	-9.4	19.9	-12.0	-0.1	69.7*
Cc1ccc(C)n1-n1c(C)nc2sc(-c3ccccc3)cc2c1=O	5.4	/	/	/	/	69.1*
CS(=O)(=O)c1ncc(Cl)c(C(=O)Nc2ccc(OC(F)F)cc2)n1	56.6*	/	/	3.8	/	70.3*
COc1ccc(-c2cn(CC(=O)N3CCC4(CC3)C(=O)NCN4c3ccccc3)nn2)cc1OC	/	/	-2.9	/	/	/
CC(C)(C)c1ccc(O)c(N=Cc2cc(Br)ccc2O)c1	85.2*	-3.0	-8.4	18.5	0.4	87.6*
Cc1ccccc1-c1ccccc1[C@H]1[C@@H](C#N)N(C(=O)c2ccccc2)[C@H]1CO	/	-5.9	20.0	-9.4	0.0	/
CC(=O)c1ccc(-c2cnc3c(NC=O)cc(-c4ccccc4Oc4ccccc4)cn23)cc1	13.9	17.7	33.3	-3.4	0.1	58.6*
CCOC(=O)c1csc(NC(=O)c2ccccc2)n1	-68.4	-9.4	4.0	-51.1	0.1	3.6
CCOC(=O)C1=C(C)NC(=O)NC1c1ccc(OCC(N)=O)cc1 (stereo unspecified)	/	/	/	/	/	79.3*
Cc1cc(C(=O)CN2CCC(C)CC2)c(C)n1-c1ccccc1F	79.6*	3.1	41.8	/	0.4	81.8*
CC(=O)N(C)C[C@H]1OCc2ccccc2-c2ccccc2C(=O)N([C@H](C)CO)C[C@@H]1C	/	5.8	/	/	-0.2	/
Cc1ccc(S(=O)(=O)N(C)C[C@@H]2OCCCC[C@H](C)Oc3ccc(NC(=O)CCC(F)(F)F)cc3C(=O)N([C@H](C)CO)C[C@H]2C)cc1	/	-3.8	-6.0	-6.0	0.3	/
CN(C)c1ccc(N=Nc2cccc3ccoc23)cc1	-39.4	2.2	-58.7	-117.2	0.1	-1.6
